Entries after “also recorded” stand apart in the source; their conditions may differ.
Key:
Assay type in all cases: cell-based
NaV1.2 = NaV1.2 (Rattus norvegicus, UniProt P04775); assay: whole-cell patch-clamp, off-target channel, 10 μM compound; conditions: vs 0.1% DMSO
Outline: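 NaV channels, transiently transfected HEK293T cells, whole-cell, 16–24 h after seeding. Pipette (mM): 140 CsF, 1 EGTA, 10 NaCl, 10 HEPES, pH 7.4. Bath (mM): 140 NaCl, 5 KCl, 2 CaCl2, 1 MgCl2, 10 glucose, 10 HEPES, pH 7.4. Bath with 0.1% DMSO applied before 10 μM test compound. Inhibition ratios compared by unpaired t-test, n = 5.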

CaV2.2 = CaV2.2 (Rattus norvegicus, UniProt Q02294); assay: whole-cell patch-clamp, off-target channel, 10 μM compound; conditions: for sensitivity of channel to compound: vs 0.1% DMSO
Sequence of CaV2.2 (Q02294 whole entry): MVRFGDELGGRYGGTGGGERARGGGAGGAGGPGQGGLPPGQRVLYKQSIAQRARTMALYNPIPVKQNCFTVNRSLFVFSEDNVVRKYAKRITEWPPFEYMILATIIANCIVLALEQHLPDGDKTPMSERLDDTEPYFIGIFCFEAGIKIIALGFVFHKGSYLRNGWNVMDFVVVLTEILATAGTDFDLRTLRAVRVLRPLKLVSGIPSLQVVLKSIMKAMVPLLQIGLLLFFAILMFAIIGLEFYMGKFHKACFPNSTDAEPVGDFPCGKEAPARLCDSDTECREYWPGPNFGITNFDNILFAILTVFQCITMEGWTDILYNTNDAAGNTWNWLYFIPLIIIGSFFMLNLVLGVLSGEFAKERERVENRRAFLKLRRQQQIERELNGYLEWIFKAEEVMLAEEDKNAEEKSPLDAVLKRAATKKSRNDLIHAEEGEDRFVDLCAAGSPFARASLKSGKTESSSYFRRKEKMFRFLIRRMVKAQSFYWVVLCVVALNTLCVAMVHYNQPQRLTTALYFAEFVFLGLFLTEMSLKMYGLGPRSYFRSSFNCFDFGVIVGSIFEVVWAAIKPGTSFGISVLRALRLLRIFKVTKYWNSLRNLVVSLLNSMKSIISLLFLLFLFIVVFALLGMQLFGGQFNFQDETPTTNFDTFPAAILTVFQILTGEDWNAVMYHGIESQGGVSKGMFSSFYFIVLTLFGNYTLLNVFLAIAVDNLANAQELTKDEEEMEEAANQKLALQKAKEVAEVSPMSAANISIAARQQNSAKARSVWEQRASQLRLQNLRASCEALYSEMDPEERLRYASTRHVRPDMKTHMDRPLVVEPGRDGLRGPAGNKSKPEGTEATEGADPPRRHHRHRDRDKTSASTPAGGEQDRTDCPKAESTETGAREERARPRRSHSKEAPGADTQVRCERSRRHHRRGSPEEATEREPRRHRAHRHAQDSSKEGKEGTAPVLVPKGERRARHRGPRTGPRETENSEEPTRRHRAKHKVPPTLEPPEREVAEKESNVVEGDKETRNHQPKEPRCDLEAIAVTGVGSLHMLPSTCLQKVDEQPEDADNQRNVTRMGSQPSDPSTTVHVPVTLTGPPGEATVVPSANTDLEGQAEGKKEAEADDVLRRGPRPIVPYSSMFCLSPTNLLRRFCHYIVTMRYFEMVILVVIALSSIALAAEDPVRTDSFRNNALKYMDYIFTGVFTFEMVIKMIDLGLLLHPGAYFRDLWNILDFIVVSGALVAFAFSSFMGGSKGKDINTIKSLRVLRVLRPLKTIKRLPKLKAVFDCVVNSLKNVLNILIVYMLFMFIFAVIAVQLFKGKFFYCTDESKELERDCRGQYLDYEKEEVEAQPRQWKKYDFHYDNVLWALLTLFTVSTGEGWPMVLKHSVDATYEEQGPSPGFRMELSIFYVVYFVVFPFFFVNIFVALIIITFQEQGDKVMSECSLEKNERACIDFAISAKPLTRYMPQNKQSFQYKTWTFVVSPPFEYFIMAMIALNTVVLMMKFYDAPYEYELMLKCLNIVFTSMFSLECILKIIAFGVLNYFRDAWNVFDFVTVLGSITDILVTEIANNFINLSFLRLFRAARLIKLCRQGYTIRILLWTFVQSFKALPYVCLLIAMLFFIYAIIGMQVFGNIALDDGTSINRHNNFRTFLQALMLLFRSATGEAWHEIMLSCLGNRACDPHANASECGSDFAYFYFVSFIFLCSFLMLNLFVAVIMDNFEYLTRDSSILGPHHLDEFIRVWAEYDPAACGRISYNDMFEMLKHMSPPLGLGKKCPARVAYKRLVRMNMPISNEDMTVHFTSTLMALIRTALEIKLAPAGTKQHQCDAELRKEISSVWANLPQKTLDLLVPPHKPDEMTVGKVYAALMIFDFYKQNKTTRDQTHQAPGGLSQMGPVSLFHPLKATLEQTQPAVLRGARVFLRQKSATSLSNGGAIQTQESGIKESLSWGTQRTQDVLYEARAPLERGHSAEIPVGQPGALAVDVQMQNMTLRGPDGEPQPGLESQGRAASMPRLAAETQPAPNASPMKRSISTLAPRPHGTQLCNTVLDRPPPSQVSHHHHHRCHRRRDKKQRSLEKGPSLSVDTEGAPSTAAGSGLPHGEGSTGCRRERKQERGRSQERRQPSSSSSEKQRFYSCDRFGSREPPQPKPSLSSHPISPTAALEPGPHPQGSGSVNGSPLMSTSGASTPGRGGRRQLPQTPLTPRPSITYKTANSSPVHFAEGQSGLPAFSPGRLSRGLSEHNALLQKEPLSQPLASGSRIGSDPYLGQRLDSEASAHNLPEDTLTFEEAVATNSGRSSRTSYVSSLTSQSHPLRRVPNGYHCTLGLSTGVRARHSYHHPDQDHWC
Outline: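 CaV channels in transfected HEK293T cells, whole-cell. Pipette (mM): 120 CsMeSO3, 2 Mg-ATP, 11 EGTA, 10 HEPES, pH 7.4. Bath (mM): 138 NaCl, 5.6 KCl, 2.6 CaCl2, 20 TEA-Cl, 5 glucose, 5 HEPES, pH 7.4. 0.1% DMSO bath applied before 10 μM test compound. Inhibition ratios compared by unpaired t-test, n = 5.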

[1] = biological target: T1, mouse Otop1 (mOtop1) channels (Mus musculus, UniProt Q80VM9); assay: whole-cell patch-clamp, "on-current" analysis of acid/alkali-evoked currents
T1 sequence (Q80VM9 1-600): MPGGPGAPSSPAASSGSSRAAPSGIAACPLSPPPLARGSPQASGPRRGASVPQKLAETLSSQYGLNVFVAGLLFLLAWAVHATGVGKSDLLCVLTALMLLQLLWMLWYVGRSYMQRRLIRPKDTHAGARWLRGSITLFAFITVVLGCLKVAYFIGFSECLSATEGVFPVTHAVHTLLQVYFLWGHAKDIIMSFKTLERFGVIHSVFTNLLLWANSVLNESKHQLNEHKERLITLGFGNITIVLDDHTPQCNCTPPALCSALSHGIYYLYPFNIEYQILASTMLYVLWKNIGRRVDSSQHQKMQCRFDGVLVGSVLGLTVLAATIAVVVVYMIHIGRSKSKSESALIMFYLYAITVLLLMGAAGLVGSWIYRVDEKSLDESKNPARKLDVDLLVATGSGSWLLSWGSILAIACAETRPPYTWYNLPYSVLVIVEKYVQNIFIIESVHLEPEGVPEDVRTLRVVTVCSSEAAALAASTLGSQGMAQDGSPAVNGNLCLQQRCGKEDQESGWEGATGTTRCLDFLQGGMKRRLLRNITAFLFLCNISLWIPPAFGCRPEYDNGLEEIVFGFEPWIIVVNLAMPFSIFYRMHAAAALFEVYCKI

KV3.3 = biological target: T2, KV3.3 (Mus musculus, UniProt Q63959); assay: whole-cell patch-clamp, off-target channel, 10 μM compound; conditions: vs 0.1% DMSO
T2 sequence (Q63959 1-769): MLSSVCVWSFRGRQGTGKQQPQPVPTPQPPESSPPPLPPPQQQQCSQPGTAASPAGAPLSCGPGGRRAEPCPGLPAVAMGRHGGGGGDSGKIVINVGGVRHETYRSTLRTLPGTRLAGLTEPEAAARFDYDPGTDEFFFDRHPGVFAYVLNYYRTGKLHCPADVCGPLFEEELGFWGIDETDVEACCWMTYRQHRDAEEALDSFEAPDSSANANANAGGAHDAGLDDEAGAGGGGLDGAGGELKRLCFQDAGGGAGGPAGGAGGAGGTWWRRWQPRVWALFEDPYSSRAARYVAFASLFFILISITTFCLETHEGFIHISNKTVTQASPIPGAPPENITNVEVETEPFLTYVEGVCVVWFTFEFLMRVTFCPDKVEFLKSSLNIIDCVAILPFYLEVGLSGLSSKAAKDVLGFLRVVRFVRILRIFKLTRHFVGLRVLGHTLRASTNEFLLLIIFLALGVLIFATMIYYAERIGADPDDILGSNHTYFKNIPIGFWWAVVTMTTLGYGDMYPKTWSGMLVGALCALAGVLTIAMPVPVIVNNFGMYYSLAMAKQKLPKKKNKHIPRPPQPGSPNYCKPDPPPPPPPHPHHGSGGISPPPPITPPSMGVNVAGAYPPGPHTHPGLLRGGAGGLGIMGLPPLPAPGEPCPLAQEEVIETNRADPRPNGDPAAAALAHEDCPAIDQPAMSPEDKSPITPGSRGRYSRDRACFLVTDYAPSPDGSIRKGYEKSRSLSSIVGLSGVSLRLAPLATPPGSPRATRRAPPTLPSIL
Outline: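 KV channels in transiently transfected HEK293T cells, whole-cell. Pipette (mM): 140 KCl, 2.5 MgCl2, 11 EGTA, 10 HEPES, pH 7.4. Bath (mM): 145 NaCl, 2.8 KCl, 2 CaCl2, 1 MgCl2, 10 glucose, 10 HEPES, pH 7.4. 0.1% DMSO bath applied, then 10 μM test compound. DMSO vs compound inhibition ratio compared by unpaired t-test, n = 5.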

mouse Otop3 (mOtop3) = biological target: T3, mouse Otop3 (mOtop3) (Mus musculus, UniProt Q80UF9); assay: whole-cell patch-clamp, pH 5.5-evoked currents; conditions: 10 μM
T3 sequence (Q80UF9 1-577): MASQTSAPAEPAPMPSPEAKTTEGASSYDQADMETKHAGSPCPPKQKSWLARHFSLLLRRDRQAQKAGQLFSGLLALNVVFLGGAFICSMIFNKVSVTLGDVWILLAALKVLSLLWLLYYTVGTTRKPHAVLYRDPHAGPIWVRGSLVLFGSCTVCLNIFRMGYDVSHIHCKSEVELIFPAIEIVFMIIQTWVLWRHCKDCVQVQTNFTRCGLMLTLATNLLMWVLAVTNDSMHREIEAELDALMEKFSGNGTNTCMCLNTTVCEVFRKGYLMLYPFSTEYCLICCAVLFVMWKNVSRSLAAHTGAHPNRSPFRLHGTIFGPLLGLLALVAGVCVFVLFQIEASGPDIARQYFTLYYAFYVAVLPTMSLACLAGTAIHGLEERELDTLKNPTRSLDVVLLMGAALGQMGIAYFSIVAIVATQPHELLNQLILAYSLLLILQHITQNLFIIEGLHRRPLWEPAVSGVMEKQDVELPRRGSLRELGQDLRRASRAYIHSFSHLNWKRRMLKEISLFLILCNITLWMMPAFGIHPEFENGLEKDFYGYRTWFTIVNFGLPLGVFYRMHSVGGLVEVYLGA
Outline: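 Channel plasmid (2.5 μg) was co-transfected with EGFP plasmid (0.5 μg) using Lipofectamine 2000 into PAC-knockout HEK293T cells. Whole-cell recording 16–24 h after seeding, with Cs-aspartate pipette solution (pH 7.3). Currents evoked by pH 5.5 bath (160 mM NMDG-Cl, 2 mM CaCl2, 10 mM MES); test compound 10 μM.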

[2] = EC50s, enhancing acid-evoked Otop1 currents, summary statement
[3] = apparent EC50, potentiation of mOtop1 currents, pH 5.5, on-current analysis, n = 5

Sequence of NaV1.2 (P04775 whole entry): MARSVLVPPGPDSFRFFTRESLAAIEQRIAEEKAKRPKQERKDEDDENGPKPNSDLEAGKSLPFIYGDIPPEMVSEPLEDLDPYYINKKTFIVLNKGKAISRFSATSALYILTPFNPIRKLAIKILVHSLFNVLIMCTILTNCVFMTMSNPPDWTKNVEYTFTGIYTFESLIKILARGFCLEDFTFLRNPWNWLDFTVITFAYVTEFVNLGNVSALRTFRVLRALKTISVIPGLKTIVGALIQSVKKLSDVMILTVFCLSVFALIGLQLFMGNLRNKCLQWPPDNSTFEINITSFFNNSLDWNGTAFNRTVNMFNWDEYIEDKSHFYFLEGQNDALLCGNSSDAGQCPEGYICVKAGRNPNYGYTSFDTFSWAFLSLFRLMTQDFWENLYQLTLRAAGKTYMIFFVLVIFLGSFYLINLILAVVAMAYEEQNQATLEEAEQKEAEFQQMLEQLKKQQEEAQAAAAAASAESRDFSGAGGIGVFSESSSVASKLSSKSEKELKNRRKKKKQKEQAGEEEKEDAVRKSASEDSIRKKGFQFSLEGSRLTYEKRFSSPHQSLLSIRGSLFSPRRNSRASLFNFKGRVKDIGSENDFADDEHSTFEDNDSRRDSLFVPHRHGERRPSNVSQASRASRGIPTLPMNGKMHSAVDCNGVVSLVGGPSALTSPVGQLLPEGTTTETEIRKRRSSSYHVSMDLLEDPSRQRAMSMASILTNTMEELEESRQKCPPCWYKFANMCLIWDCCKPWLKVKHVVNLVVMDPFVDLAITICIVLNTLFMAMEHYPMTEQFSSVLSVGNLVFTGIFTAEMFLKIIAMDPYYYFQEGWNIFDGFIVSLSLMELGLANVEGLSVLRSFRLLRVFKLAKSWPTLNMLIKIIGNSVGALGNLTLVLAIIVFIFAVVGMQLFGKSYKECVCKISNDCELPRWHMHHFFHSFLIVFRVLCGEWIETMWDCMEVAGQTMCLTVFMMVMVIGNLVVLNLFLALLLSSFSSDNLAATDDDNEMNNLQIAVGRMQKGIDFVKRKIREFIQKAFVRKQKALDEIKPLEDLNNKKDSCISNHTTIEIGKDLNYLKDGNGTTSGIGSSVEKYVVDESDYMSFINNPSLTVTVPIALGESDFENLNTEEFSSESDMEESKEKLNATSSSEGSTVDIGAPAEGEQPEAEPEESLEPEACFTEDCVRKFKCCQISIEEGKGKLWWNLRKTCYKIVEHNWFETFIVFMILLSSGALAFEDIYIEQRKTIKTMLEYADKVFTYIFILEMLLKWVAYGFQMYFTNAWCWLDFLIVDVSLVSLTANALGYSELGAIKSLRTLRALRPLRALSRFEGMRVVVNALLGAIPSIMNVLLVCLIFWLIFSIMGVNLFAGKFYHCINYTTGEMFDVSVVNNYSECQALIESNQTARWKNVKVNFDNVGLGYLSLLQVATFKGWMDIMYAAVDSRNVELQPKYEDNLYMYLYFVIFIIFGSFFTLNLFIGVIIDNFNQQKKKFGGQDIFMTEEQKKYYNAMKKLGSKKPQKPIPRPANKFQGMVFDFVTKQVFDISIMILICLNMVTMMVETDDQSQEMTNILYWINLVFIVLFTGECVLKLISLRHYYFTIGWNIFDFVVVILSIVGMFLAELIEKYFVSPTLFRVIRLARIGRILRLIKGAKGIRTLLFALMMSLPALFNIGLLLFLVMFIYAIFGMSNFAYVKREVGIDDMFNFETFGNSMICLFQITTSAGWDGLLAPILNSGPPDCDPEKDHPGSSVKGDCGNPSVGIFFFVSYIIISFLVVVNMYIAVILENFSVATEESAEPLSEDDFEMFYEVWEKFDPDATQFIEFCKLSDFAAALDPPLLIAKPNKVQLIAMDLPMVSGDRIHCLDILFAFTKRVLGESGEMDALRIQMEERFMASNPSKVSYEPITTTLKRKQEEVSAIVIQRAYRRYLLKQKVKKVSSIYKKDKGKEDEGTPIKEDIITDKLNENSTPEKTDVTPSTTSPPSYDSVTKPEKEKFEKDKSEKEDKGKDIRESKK

| Structure (SMILES) | sensitivity of channel to compound (NaV1.2) | sensitivity of channel to compound (CaV2.2) | direct activation of the Otop1 channel [1] | effect on pH 3.5-activated mOtop1 currents ([1]; 10 μM) | effect on pH 5.5-activated mOtop1 currents ([1]; 10 μM, pH 5.5) | EC50 [1, 2] [µM] | EC50 [1, 3] [µM] | sensitivity of channel to compound (KV3.3) | effect on pH 5.5-evoked mOtop3 currents (mouse Otop3 (mOtop3)) | inhibition ratio (CaV2.2) [%] | effect on mOtop1 activity at alkaline or neutral pH ([1]; 10 μM, alkaline and neutral pH) | effect on pH 4.5-6.0 acid-activated mOtop1 currents ([1]; 10 μM, compared to the pH 3.5 group, Fig 1E) | EC50 ([1]; EC50, potentiation of mOtop1 currents, pH 6.0, on-current analysis, n = 5) [µM] |
| --- | --- | --- | --- | --- | --- | --- | --- | --- | --- | --- | --- | --- | --- |
| Cc1cc(NC(=O)c2ccc(Br)o2)ccc1NC(=O)c1ccco1 [B2FAMP, 5-Bromo-N-[4-(2-furoylamino)-3-methylphenyl]-2-furamide] | completely resistant | completely resistant | without directly activating | did not potentiate | robust potentiation effects; also recorded: markedly potentiated; also recorded: potent potentiation effects | ~10 | 12.2 ± 3.4 | completely resistant | did not affect | – | – | – | – |
| CC(C)c1noc2ncc(C(=O)c3ccccc3O)cc12 [HIMOP, (2-hydroxyphenyl)-(3-propan-2-yl-5-isoxazolo[5,4-b]pyridinyl)methanone] | completely resistant | completely resistant | without directly activating | did not potentiate | robust potentiation effects; also recorded: markedly potentiated; also recorded: potent potentiation effects | ~10 | 16.8 ± 6.5 | completely resistant | did not affect | – | – | – | – |
| Cc1ccc(C(=O)Nc2ccc3ccccc3c2)o1 [MFaN, 5-methyl-N-2-naphthyl-2-furamide] | completely resistant | – | without directly activating | no detectable effect | robust potentiation effects; also recorded: potent potentiation effects | ~10 | 10.3 ± 2.6 | completely resistant | did not affect | 7.9 | did not affect | potently potentiated | 8.9 ± 4.7 |

Reference: publication PMC11865470 (Communications Biology, 2025)
